ChEMBL document CHEMBL1127344, “Tridentate ligands containing the SNS donor atom set as a novel backbone for the development of technetium brain-imaging agents” (J Med Chem, 1994)

What was measured:
Mus musculus [1] = species on record: Mus musculus; assay: Tested for biodistribution of compound at 60 min in mice kidney; type: ADME, organism-based; conditions: in vivo, 1 h
In short: (§1)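 Male Swiss albino mice, at least five per group, received HPLC-purified 99mTc complex by tail vein. The complex was reconstituted in 50% methanol (0.1 mL, 2-3 μCi). Mice were killed by cardiectomy under light ether at 1-60 min pi. Organs were weighed and γ-counted against a 1% injected-dose standard to give % dose/organ. Blood and muscle were taken as 7% and 43% of body weight.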

Mus musculus [2] = species on record: Mus musculus; assay: Tested for biodistribution of compound at 5 min in mice heart; type: ADME, organism-based; conditions: in vivo; in short: as §1
Mus musculus [3] = species on record: Mus musculus; assay: Tested for biodistribution of compound at 10 min in mice spleen; type: ADME, organism-based; conditions: in vivo
In short: (§2)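 Male Swiss albino mice, at least five per group, received 0.1 mL (2-3 μCi) of HPLC-purified 99mTc complex reconstituted in 50% methanol by tail vein. They were killed by cardiectomy under light ether anesthesia at set times (1-60 min pi). Organs were weighed and γ-counted against a 1% injected-dose standard to give % dose/organ. Blood and muscle were taken as 7% and 43% of body weight.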

Mus musculus [4] = species on record: Mus musculus; assay: Tested for biodistribution of compound at 1 min in mice stomach; type: ADME, organism-based; conditions: in vivo; in short: as §2
Mus musculus [5] = species on record: Mus musculus; assay: Tested for biodistribution of compound at 5 min in mice intestine; type: ADME, organism-based; conditions: in vivo; in short: as §1
Mus musculus [6] = species on record: Mus musculus; assay: Tested for biodistribution of compound at 5 min in mice blood; type: ADME, organism-based; conditions: in vivo; in short: as §1
Mus musculus [7] = species on record: Mus musculus; assay: Tested for biodistribution of compound at 10 min in mice intestine; type: ADME, organism-based; conditions: in vivo; in short: as §2
Mus musculus [8] = species on record: Mus musculus; assay: Tested for biodistribution of compound at 30 min in mice spleen; type: ADME, organism-based; conditions: in vivo, 0.5 h; in short: as §2
Mus musculus [9] = species on record: Mus musculus; assay: Tested for biodistribution of compound at 60 min in mice heart; type: ADME, organism-based; conditions: in vivo, 1 h; in short: as §1
Mus musculus [10] = species on record: Mus musculus; assay: Tested for biodistribution of compound at 10 min in mice brain; type: ADME, organism-based; conditions: in vivo; in short: as §2
Mus musculus [11] = species on record: Mus musculus; assay: Tested for biodistribution of compound at 30 min in mice blood; type: ADME, organism-based; conditions: in vivo, 0.5 h; in short: as §2
Mus musculus [12] = species on record: Mus musculus; assay: Tested for biodistribution of compound at 60 min in mice urine; type: ADME, organism-based; conditions: in vivo, 1 h; in short: as §1
Mus musculus [13] = species on record: Mus musculus; assay: Tested for biodistribution of compound at 60 min in mice muscle; type: ADME, organism-based, Muscle tissue; conditions: in vivo, 1 h; in short: as §1
Mus musculus [14] = species on record: Mus musculus; assay: Tested for biodistribution of compound at 1 min in mice kidney; type: ADME, organism-based; conditions: in vivo; in short: as §2
Mus musculus [15] = species on record: Mus musculus; assay: Tested for biodistribution of compound at 1 min in mice lungs; type: ADME, organism-based, Lung; conditions: in vivo; in short: as §2
Mus musculus [16] = species on record: Mus musculus; assay: Tested for biodistribution of compound at 30 min in mice intestine; type: ADME, organism-based; conditions: in vivo, 0.5 h; in short: as §2
Mus musculus [17] = species on record: Mus musculus; assay: Tested for biodistribution of compound at 60 min in mice spleen; type: ADME, organism-based; conditions: in vivo, 1 h; in short: as §1
Mus musculus [18] = species on record: Mus musculus; assay: Tested for biodistribution of compound at 10 min in mice stomach; type: ADME, organism-based; conditions: in vivo; in short: as §2
Mus musculus [19] = species on record: Mus musculus; assay: Tested for biodistribution of compound at 5 min in mice stomach; type: ADME, organism-based; conditions: in vivo; in short: as §1
Mus musculus [20] = species on record: Mus musculus; assay: Tested for biodistribution of compound at 1 min in mice intestine; type: ADME, organism-based; conditions: in vivo; in short: as §2
Mus musculus [21] = species on record: Mus musculus; assay: Tested for biodistribution of compound at 60 min in mice iver; type: ADME, organism-based, Liver; conditions: in vivo, 1 h; in short: as §1
Mus musculus [22] = species on record: Mus musculus; assay: Tested for biodistribution of compound at 1 min in mice spleen; type: ADME, organism-based; conditions: in vivo; in short: as §2
Mus musculus [23] = species on record: Mus musculus; assay: Tested for biodistribution of compound at 1 min in mice blood; type: ADME, organism-based; conditions: in vivo; in short: as §2
Mus musculus [24] = species on record: Mus musculus; assay: Tested for biodistribution of compound at 60 min in mice stomach; type: ADME, organism-based; conditions: in vivo, 1 h; in short: as §1
Mus musculus [25] = species on record: Mus musculus; assay: Tested for biodistribution of compound at 5 min in mice iver; type: ADME, organism-based, Liver; conditions: in vivo; in short: as §1
Mus musculus [26] = species on record: Mus musculus; assay: Tested for biodistribution of compound at 1 min in mice liver; type: ADME, organism-based; conditions: in vivo; in short: as §2
Mus musculus [27] = species on record: Mus musculus; assay: Tested for biodistribution of compound at 60 min in mice brain; type: ADME, organism-based; conditions: in vivo, 1 h; in short: as §1
Mus musculus [28] = species on record: Mus musculus; assay: Tested for biodistribution of compound at 10 min in mice muscle; type: ADME, organism-based, Muscle tissue; conditions: in vivo; in short: as §2
Mus musculus [29] = species on record: Mus musculus; assay: Tested for biodistribution of compound at 1 min in mice heart; type: ADME, organism-based; conditions: in vivo; in short: as §2
Mus musculus [30] = species on record: Mus musculus; assay: Tested for biodistribution of compound at 10 min in mice iver; type: ADME, organism-based, Liver; conditions: in vivo; in short: as §2
Mus musculus [31] = species on record: Mus musculus; assay: Tested for biodistribution of compound at 5 min in mice kidney; type: ADME, organism-based; conditions: in vivo; in short: as §1
Mus musculus [32] = species on record: Mus musculus; assay: Tested for biodistribution of compound at 5 min in mice brain; type: ADME, organism-based; conditions: in vivo; in short: as §1
Mus musculus [33] = species on record: Mus musculus; assay: Tested for biodistribution of compound at 30 min in mice urine; type: ADME, organism-based; conditions: in vivo, 0.5 h; in short: as §2
Mus musculus [34] = species on record: Mus musculus; assay: Tested for biodistribution of compound at 30 min in mice stomach; type: ADME, organism-based; conditions: in vivo, 0.5 h; in short: as §2
Mus musculus [35] = species on record: Mus musculus; assay: Tested for biodistribution of compound at 1 min in mice brain; type: ADME, organism-based; conditions: in vivo; in short: as §2
Mus musculus [36] = species on record: Mus musculus; assay: Tested for biodistribution of compound at 30 min in mice heart; type: ADME, organism-based; conditions: in vivo, 0.5 h; in short: as §2
Mus musculus [37] = species on record: Mus musculus; assay: Tested for biodistribution of compound at 10 min in mice urine; type: ADME, organism-based; conditions: in vivo; in short: as §2
Mus musculus [38] = species on record: Mus musculus; assay: Tested for biodistribution of compound at 30 min in mice lungs; type: ADME, organism-based, Lung; conditions: in vivo, 0.5 h; in short: as §2
Mus musculus [39] = species on record: Mus musculus; assay: Tested for biodistribution of compound at 30 min in mice muscle; type: ADME, organism-based, Muscle tissue; conditions: in vivo, 0.5 h; in short: as §2
Mus musculus [40] = species on record: Mus musculus; assay: Tested for biodistribution of compound at 60 min in mice blood; type: ADME, organism-based; conditions: in vivo, 1 h; in short: as §1
Mus musculus [41] = species on record: Mus musculus; assay: Tested for biodistribution of compound at 5 min in mice muscle; type: ADME, organism-based, Muscle tissue; conditions: in vivo; in short: as §1
Mus musculus [42] = species on record: Mus musculus; assay: Tested for biodistribution of compound at 10 min in mice blood; type: ADME, organism-based; conditions: in vivo; in short: as §2
Mus musculus [43] = species on record: Mus musculus; assay: Tested for biodistribution of compound at 60 min in mice intestine; type: ADME, organism-based; conditions: in vivo, 1 h; in short: as §1
Mus musculus [44] = species on record: Mus musculus; assay: Tested for biodistribution of compound at 10 min in mice lungs; type: ADME, organism-based, Lung; conditions: in vivo; in short: as §2
Mus musculus [45] = species on record: Mus musculus; assay: Tested for biodistribution of compound at 5 min in mice spleen; type: ADME, organism-based; conditions: in vivo; in short: as §1
Mus musculus [46] = species on record: Mus musculus; assay: Tested for biodistribution of compound at 1 min in mice muscle; type: ADME, organism-based, Muscle tissue; conditions: in vivo; in short: as §2
Mus musculus [47] = species on record: Mus musculus; assay: Tested for biodistribution of compound at 30 min in mice kidney; type: ADME, organism-based; conditions: in vivo, 0.5 h; in short: as §2
Mus musculus [48] = species on record: Mus musculus; assay: Tested for biodistribution of compound at 10 min in mice heart; type: ADME, organism-based; conditions: in vivo; in short: as §2
Mus musculus [49] = species on record: Mus musculus; assay: Tested for biodistribution of compound at 5 min in mice lungs; type: ADME, organism-based, Lung; conditions: in vivo; in short: as §1
Mus musculus [50] = species on record: Mus musculus; assay: Tested for biodistribution of compound at 60 min in mice lungs; type: ADME, organism-based, Lung; conditions: in vivo, 1 h; in short: as §1
Mus musculus [51] = species on record: Mus musculus; assay: Tested for biodistribution of compound at 30 min in mice iver; type: ADME, organism-based, Liver; conditions: in vivo, 0.5 h; in short: as §2
Mus musculus [52] = species on record: Mus musculus; assay: Tested for biodistribution of compound at 30 min in mice brain; type: ADME, organism-based; conditions: in vivo, 0.5 h; in short: as §2
Mus musculus [53] = species on record: Mus musculus; assay: Tested for biodistribution of compound at 10 min in mice kidney; type: ADME, organism-based; conditions: in vivo; in short: as §2

Dose/organ (Mus musculus [1]): 0.54%
Dose/organ (Mus musculus [2]): 0.59%
Dose/organ (Mus musculus [3]): 0.16%
Dose/organ (Mus musculus [4]): 0.35%
Dose/organ (Mus musculus [5]): 9.31%
Dose/organ (Mus musculus [6]): 1.66%
Dose/organ (Mus musculus [7]): 15.44%
Dose/organ (Mus musculus [8]): 0.06%
Dose/organ (Mus musculus [9]): 0.05%
Dose/organ (Mus musculus [10]): 1.57%
Dose/organ (Mus musculus [11]): 0.8%
Dose/organ (Mus musculus [12]): 1.79%
Dose/organ (Mus musculus [13]): 5.27%
Dose/organ (Mus musculus [14]): 2.3%
Dose/organ (Mus musculus [15]): 5.25%
Dose/organ (Mus musculus [16]): 43.12%
Dose/organ (Mus musculus [17]): 0.03%
Dose/organ (Mus musculus [18]): 1.02%
Dose/organ (Mus musculus [19]): 0.73%
Dose/organ (Mus musculus [20]): 4.14%
Dose/organ (Mus musculus [21]): 18.03%
Dose/organ (Mus musculus [22]): 0.06%
Dose/organ (Mus musculus [23]): 5.77%
Dose/organ (Mus musculus [24]): 1.1%
Dose/organ (Mus musculus [25]): 16.97%
Dose/organ (Mus musculus [26]): 3.58%
Dose/organ (Mus musculus [27]): 0.15%
Dose/organ (Mus musculus [28]): 20.29%
Dose/organ (Mus musculus [29]): 4.02%
Dose/organ (Mus musculus [30]): 24.79%
Dose/organ (Mus musculus [31]): 2.45%
Dose/organ (Mus musculus [32]): 2.43%
Dose/organ (Mus musculus [33]): 0.77%
Dose/organ (Mus musculus [34]): 0.37%
Dose/organ (Mus musculus [35]): 3.68%
Dose/organ (Mus musculus [36]): 0.11%
Dose/organ (Mus musculus [37]): 0.27%
Dose/organ (Mus musculus [38]): 0.52%
Dose/organ (Mus musculus [39]): 10.41%
Dose/organ (Mus musculus [40]): 0.79%
Dose/organ (Mus musculus [41]): 25.57%
Dose/organ (Mus musculus [42]): 1.24%
Dose/organ (Mus musculus [43]): 44.3%
Dose/organ (Mus musculus [44]): 1.05%
Dose/organ (Mus musculus [45]): 0.21%
Dose/organ (Mus musculus [46]): 34.39%
Dose/organ (Mus musculus [47]): 1.04%
Dose/organ (Mus musculus [48]): 0.31%
Dose/organ (Mus musculus [49]): 1.52%
Dose/organ (Mus musculus [50]): 0.26%
Dose/organ (Mus musculus [51]): 24.36%
Dose/organ (Mus musculus [52]): 0.39%
Dose/organ (Mus musculus [53]): 1.76%
Substance: [4-methoxythio)phenolato][N,N-bis(2-mercaptoethyl)-2-(ethylthio)ethylamine] oxotechnetium
